Assay results: ChEMBL document CHEMBL4689842, “EUbOPEN Chemogenomics Library wave 1” (2021)

System: Fibroblast
Assay: Multiplex assay against human fibroblast
Assay type: toxicity, cell-based
Summary of the method: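 Live cells were stained at seeding with Hoechst33342, BioTracker Green Microtubule Cytoskeleton Dye, MitoTracker Red and Annexin V Alexa Fluor 680, then imaged on a CQ1 microscope at 37°C and 5% CO2 after compound addition. CellPathfinder machine-learning gating split cells into Hoechst high-intensity objects or normal cells. Normal cells were split into healthy, pyknosed or fragmented nuclei, and pyknosed cells into mitotic or apoptotic. Tubulin, mitochondrial-mass and membrane-permeability phenotypes are per cents of healthy-nucleus cells.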

[1] = 12 h, 1 µM, compound concentration 1 uM, replicate 1
[2] = 12 h, 1 µM, compound concentration 1 uM, replicate 2
[3] = 12 h, 10 µM, compound concentration 10 uM, replicate 1
[4] = 12 h, 10 µM, compound concentration 10 uM, replicate 2
[5] = 24 h, 1 µM, compound concentration 1 uM, replicate 1
[6] = 24 h, 1 µM, compound concentration 1 uM, replicate 2
[7] = 24 h, 10 µM, compound concentration 10 uM, replicate 1
[8] = 24 h, 10 µM, compound concentration 10 uM, replicate 2
[9] = 48 h, 1 µM, compound concentration 1 uM, replicate 1
[10] = 48 h, 1 µM, compound concentration 1 uM, replicate 2
[11] = 48 h, 10 µM, compound concentration 10 uM, replicate 1
[12] = 48 h, 10 µM, compound concentration 10 uM, replicate 2

For `Cc1ccc(S(=O)(=O)NC2c3ccccc3Oc3ccccc32)cc1`, the “Population Apoptotic (%)” value [1] was 57%, the “Population Fragmented Nuclei (%)” value [1] was 25% and the “Population Healthy Nuclei (%)” value [1] was 46%. For the same compound, the “Population Hoechst High Intensity Objects (%)” value [1] was 11%, the “Population Membrane Permeable-Phenotype (%)” value [1] was 25% and the “Population Mitochondria Different-Phenotype (%)” value [1] was 6%. The “Population Mitotic Cells (%)” value [1] was 42%, the “Population Normal (%)” value [1] was 88% and the “Population Pyknosed Nuclei (%)” value [1] was 27%. For the same compound, the “Population Tubulin-Different-Phenotype (%)” value [1] was 27%, the “Total Cell Count” value [1] was 105 and the “Population Apoptotic (%)” value [2] was 0%. The “Population Fragmented Nuclei (%)” value [2] was 10%, the “Population Healthy Nuclei (%)” value [2] was 76% and the “Population Hoechst High Intensity Objects (%)” value [2] was 4%. The “Population Membrane Permeable-Phenotype (%)” value [2] was 0%, the “Population Mitochondria Different-Phenotype (%)” value [2] was 16% and the “Population Mitotic Cells (%)” value [2] was 100%. For the same compound, the “Population Normal (%)” value [2] was 95%, the “Population Pyknosed Nuclei (%)” value [2] was 12% and the “Population Tubulin-Different-Phenotype (%)” value [2] was 2%. For the same compound, the “Total Cell Count” value [2] was 49, the “Population Apoptotic (%)” value [3] was 80% and the “Population Fragmented Nuclei (%)” value [3] was 41%. The “Population Healthy Nuclei (%)” value [3] was 41%, the “Population Hoechst High Intensity Objects (%)” value [3] was 17% and the “Population Membrane Permeable-Phenotype (%)” value [3] was 56%. For the same compound, the “Population Mitochondria Different-Phenotype (%)” value [3] was 54%, the “Population Mitotic Cells (%)” value [3] was 20% and the “Population Normal (%)” value [3] was 82%. For the same compound, the “Population Pyknosed Nuclei (%)” value [3] was 16%, the “Population Tubulin-Different-Phenotype (%)” value [3] was 17% and the “Total Cell Count” value [3] was 218. For the same compound, the “Population Apoptotic (%)” value [4] was 95%, the “Population Fragmented Nuclei (%)” value [4] was 42% and the “Population Healthy Nuclei (%)” value [4] was 34%. For the same compound, the “Population Hoechst High Intensity Objects (%)” value [4] was 6%, the “Population Membrane Permeable-Phenotype (%)” value [4] was 44% and the “Population Mitochondria Different-Phenotype (%)” value [4] was 0%. The “Population Mitotic Cells (%)” value [4] was 4%, the “Population Normal (%)” value [4] was 93% and the “Population Pyknosed Nuclei (%)” value [4] was 23%. The “Population Tubulin-Different-Phenotype (%)” value [4] was 50%, the “Total Cell Count” value [4] was 106 and the “Population Apoptotic (%)” value [5] was 50%. For the same compound, the “Population Fragmented Nuclei (%)” value [5] was 26%, the “Population Healthy Nuclei (%)” value [5] was 51% and the “Population Hoechst High Intensity Objects (%)” value [5] was 19%. For the same compound, the “Population Membrane Permeable-Phenotype (%)” value [5] was 28%, the “Population Mitochondria Different-Phenotype (%)” value [5] was 10% and the “Population Mitotic Cells (%)” value [5] was 50%. The “Population Normal (%)” value [5] was 80%, the “Population Pyknosed Nuclei (%)” value [5] was 22% and the “Population Tubulin-Different-Phenotype (%)” value [5] was 53%. For the same compound, the “Total Cell Count” value [5] was 119, the “Population Apoptotic (%)” value [6] was 25% and the “Population Fragmented Nuclei (%)” value [6] was 5%. The “Population Healthy Nuclei (%)” value [6] was 88%, the “Population Hoechst High Intensity Objects (%)” value [6] was 7% and the “Population Membrane Permeable-Phenotype (%)” value [6] was 7%. For the same compound, the “Population Mitochondria Different-Phenotype (%)” value [6] was 15%, the “Population Mitotic Cells (%)” value [6] was 75% and the “Population Normal (%)” value [6] was 92%. For the same compound, the “Population Pyknosed Nuclei (%)” value [6] was 6%, the “Population Tubulin-Different-Phenotype (%)” value [6] was 13% and the “Total Cell Count” value [6] was 65. For the same compound, the “Population Apoptotic (%)” value [7] was 75%, the “Population Fragmented Nuclei (%)” value [7] was 35% and the “Population Healthy Nuclei (%)” value [7] was 53%. The “Population Hoechst High Intensity Objects (%)” value [7] was 16%, the “Population Membrane Permeable-Phenotype (%)” value [7] was 64% and the “Population Mitochondria Different-Phenotype (%)” value [7] was 43%. The “Population Mitotic Cells (%)” value [7] was 25%, the “Population Normal (%)” value [7] was 83% and the “Population Pyknosed Nuclei (%)” value [7] was 11%. The “Population Tubulin-Different-Phenotype (%)” value [7] was 28%, the “Total Cell Count” value [7] was 170 and the “Population Apoptotic (%)” value [8] was 100%. For the same compound, the “Population Fragmented Nuclei (%)” value [8] was 10%, the “Population Healthy Nuclei (%)” value [8] was 68% and the “Population Hoechst High Intensity Objects (%)” value [8] was 4%. The “Population Membrane Permeable-Phenotype (%)” value [8] was 20%, the “Population Mitochondria Different-Phenotype (%)” value [8] was 14% and the “Population Mitotic Cells (%)” value [8] was 0%. The “Population Normal (%)” value [8] was 95%, the “Population Pyknosed Nuclei (%)” value [8] was 21% and the “Population Tubulin-Different-Phenotype (%)” value [8] was 43%. For the same compound, the “Total Cell Count” value [8] was 84, the “Population Apoptotic (%)” value [9] was 42% and the “Population Fragmented Nuclei (%)” value [9] was 33%. The “Population Healthy Nuclei (%)” value [9] was 50%, the “Population Hoechst High Intensity Objects (%)” value [9] was 19% and the “Population Membrane Permeable-Phenotype (%)” value [9] was 22%. For the same compound, the “Population Mitochondria Different-Phenotype (%)” value [9] was 4%, the “Population Mitotic Cells (%)” value [9] was 57% and the “Population Normal (%)” value [9] was 80%. The “Population Pyknosed Nuclei (%)” value [9] was 15%, the “Population Tubulin-Different-Phenotype (%)” value [9] was 37% and the “Total Cell Count” value [9] was 111. The “Population Apoptotic (%)” value [10] was 75%, the “Population Fragmented Nuclei (%)” value [10] was 17% and the “Population Healthy Nuclei (%)” value [10] was 75%. For the same compound, the “Population Hoechst High Intensity Objects (%)” value [10] was 14%, the “Population Membrane Permeable-Phenotype (%)” value [10] was 15% and the “Population Mitochondria Different-Phenotype (%)” value [10] was 6%. The “Population Mitotic Cells (%)” value [10] was 25%, the “Population Normal (%)” value [10] was 85% and the “Population Pyknosed Nuclei (%)” value [10] was 6%. For the same compound, the “Population Tubulin-Different-Phenotype (%)” value [10] was 34%, the “Total Cell Count” value [10] was 68 and the “Population Apoptotic (%)” value [11] was 42%. For the same compound, the “Population Fragmented Nuclei (%)” value [11] was 27%, the “Population Healthy Nuclei (%)” value [11] was 66% and the “Population Hoechst High Intensity Objects (%)” value [11] was 7%. For the same compound, the “Population Membrane Permeable-Phenotype (%)” value [11] was 20%, the “Population Mitochondria Different-Phenotype (%)” value [11] was 2% and the “Population Mitotic Cells (%)” value [11] was 57%. The “Population Normal (%)” value [11] was 92%, the “Population Pyknosed Nuclei (%)” value [11] was 5% and the “Population Tubulin-Different-Phenotype (%)” value [11] was 26%. The “Total Cell Count” value [11] was 133, the “Population Apoptotic (%)” value [12] was 80% and the “Population Fragmented Nuclei (%)” value [12] was 20%. The “Population Healthy Nuclei (%)” value [12] was 72%, the “Population Hoechst High Intensity Objects (%)” value [12] was 14% and the “Population Membrane Permeable-Phenotype (%)” value [12] was 25%. For the same compound, the “Population Mitochondria Different-Phenotype (%)” value [12] was 3%, the “Population Mitotic Cells (%)” value [12] was 20% and the “Population Normal (%)” value [12] was 85%. For the same compound, the “Population Pyknosed Nuclei (%)” value [12] was 6%, the “Population Tubulin-Different-Phenotype (%)” value [12] was 50% and the “Total Cell Count” value [12] was 84.
